Activity calls are given as the source filed them.
Columns and labels:
[1] = target: Neuromedin-K receptor (Homo sapiens) (UniProt P29371); assay: Inhibition of NK3 receptor at 10 uM by radioligand displacement assay
Method in brief: (§1)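 Off-target radioligand binding panel. Test compound at 10 µM. Each assay had at least 6 control wells, with or without vehicle, for soluble compounds. Values are percent inhibition of radioligand binding. ≥50% inhibition was scored as a positive response.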

[2] = target: D(2) dopamine receptor (Homo sapiens) (UniProt P14416); assay: Inhibition of D2S receptor at 10 uM by radioligand displacement assay; method in brief: as §1
[3] = target: Thromboxane A2 receptor (Homo sapiens) (UniProt P21731); assay: Inhibition of TP receptor at 10 uM by radioligand displacement assay; method in brief: as §1
Chain of Thromboxane A2 receptor (Homo sapiens) (P21731 whole entry): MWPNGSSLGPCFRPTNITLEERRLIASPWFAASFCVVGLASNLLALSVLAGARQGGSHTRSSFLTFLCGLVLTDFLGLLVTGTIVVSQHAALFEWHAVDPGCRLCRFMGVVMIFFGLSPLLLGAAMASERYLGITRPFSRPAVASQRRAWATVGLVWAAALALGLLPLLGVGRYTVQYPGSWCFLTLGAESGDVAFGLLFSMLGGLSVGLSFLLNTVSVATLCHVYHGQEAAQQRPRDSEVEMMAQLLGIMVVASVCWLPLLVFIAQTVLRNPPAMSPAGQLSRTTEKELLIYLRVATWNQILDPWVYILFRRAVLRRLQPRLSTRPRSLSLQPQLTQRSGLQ

[4] = target: Neuropeptide Y receptor type 1 (Homo sapiens) (UniProt P25929); assay: Inhibition of Y1 receptor at 10 uM by radioligand displacement assay; method in brief: as §1
Chain of Neuropeptide Y receptor type 1 (Homo sapiens) (P25929 whole entry): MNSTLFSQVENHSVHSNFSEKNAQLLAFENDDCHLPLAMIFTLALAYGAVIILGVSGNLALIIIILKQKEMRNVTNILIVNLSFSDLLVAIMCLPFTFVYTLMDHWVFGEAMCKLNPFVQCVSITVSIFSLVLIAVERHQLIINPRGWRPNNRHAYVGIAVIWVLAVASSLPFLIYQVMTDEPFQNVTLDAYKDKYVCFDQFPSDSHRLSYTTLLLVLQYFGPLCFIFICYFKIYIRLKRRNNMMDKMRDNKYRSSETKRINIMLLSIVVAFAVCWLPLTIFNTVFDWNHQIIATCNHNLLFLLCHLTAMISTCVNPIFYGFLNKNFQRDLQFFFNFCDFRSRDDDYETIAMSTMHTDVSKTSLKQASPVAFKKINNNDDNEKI

[5] = target: Sodium-dependent serotonin transporter (Homo sapiens) (UniProt P31645); assay: Inhibition of 5HT transporter at 10 uM by radioligand displacement assay; method in brief: as §1
[6] = target: Nociceptin receptor (Homo sapiens) (UniProt P41146); assay: Inhibition of NOP receptor at 10 uM by radioligand displacement assay; method in brief: as §1
[7] = target: Substance-K receptor (Homo sapiens) (UniProt P21452); assay: Inhibition of NK2 receptor at 10 uM by radioligand displacement assay; method in brief: as §1
[8] = Inhibition of Small conductance calcium-activated potassium channel at 10 uM by radioligand displacement assay; method in brief: as §1
[9] = target: 5-hydroxytryptamine receptor 6 (Homo sapiens) (UniProt P50406); assay: Inhibition of 5HT6 receptor at 10 uM by radioligand displacement assay; method in brief: as §1
[10] = target: 5-hydroxytryptamine receptor 7 (Homo sapiens) (UniProt P34969); assay: Inhibition of 5HT7 receptor at 10 uM by radioligand displacement assay; method in brief: as §1
[11] = target: Histamine H1 receptor (Homo sapiens) (UniProt P35367); assay: Inhibition of H1 receptor at 10 uM by radioligand displacement assay; method in brief: as §1
Chain of Histamine H1 receptor (Homo sapiens) (P35367 whole entry): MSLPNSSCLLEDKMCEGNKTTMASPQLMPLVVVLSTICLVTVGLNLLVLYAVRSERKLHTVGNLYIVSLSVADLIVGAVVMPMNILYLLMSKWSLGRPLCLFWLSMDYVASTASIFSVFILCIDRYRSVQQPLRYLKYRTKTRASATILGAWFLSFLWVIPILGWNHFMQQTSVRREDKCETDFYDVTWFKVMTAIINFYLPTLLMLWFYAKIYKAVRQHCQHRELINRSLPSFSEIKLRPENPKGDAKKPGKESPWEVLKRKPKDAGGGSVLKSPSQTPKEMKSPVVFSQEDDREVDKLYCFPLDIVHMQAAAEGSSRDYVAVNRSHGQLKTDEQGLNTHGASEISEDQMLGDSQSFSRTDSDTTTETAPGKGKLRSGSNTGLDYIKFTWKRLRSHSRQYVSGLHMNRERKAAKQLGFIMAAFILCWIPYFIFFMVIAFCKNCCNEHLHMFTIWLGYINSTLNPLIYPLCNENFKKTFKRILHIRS

[12] = target: C-C chemokine receptor type 1 (Homo sapiens) (UniProt P32246); assay: Inhibition of CCR1 receptor at 10 uM by radioligand displacement assay; method in brief: as §1
[13] = Inhibition of chloride channel at 10 uM by radioligand displacement assay
Method in brief: (§2)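 Off-target panel: radioligand binding to each receptor, channel or transporter with test compound at 10 µM; activity reported as percent inhibition of specific binding. At least 6 control wells with or without vehicle per assay. Inhibition of 50% or greater counted as a positive response.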

[14] = target: Muscarinic acetylcholine receptor M2 (Homo sapiens) (UniProt P08172); assay: Inhibition of M2 receptor at 10 uM by radioligand displacement assay; method in brief: as §1
[15] = target: Cannabinoid receptor 1 (Homo sapiens) (UniProt P21554); assay: Inhibition of CB1 receptor at 10 uM by radioligand displacement assay; method in brief: as §1
Chain of Cannabinoid receptor 1 (Homo sapiens) (P21554 whole entry): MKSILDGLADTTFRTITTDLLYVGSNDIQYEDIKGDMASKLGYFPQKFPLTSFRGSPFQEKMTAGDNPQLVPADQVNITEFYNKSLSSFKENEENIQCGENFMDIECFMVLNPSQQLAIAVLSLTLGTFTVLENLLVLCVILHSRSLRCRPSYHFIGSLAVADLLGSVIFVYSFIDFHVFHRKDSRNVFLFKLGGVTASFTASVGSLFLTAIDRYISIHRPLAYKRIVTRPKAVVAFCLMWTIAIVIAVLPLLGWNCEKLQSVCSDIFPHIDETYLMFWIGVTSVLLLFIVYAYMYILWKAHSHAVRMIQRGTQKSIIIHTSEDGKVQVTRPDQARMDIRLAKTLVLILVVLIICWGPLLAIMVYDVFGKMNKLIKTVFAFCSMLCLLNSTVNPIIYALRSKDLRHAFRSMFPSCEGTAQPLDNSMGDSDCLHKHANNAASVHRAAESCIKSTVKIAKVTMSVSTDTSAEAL

[16] = Inhibition of MT1 receptor at 10 uM by radioligand displacement assay; method in brief: as §1
[17] = target: C-X-C chemokine receptor type 2 (Homo sapiens) (UniProt P25025); assay: Inhibition of CXCR2 receptor at 10 uM by radioligand displacement assay; method in brief: as §1
[18] = target: Adenosine receptor A1 (Homo sapiens) (UniProt P30542); assay: Inhibition of adenosine A1 receptor at 10 uM by radioligand displacement assay; method in brief: as §1
Chain of Adenosine receptor A1 (Homo sapiens) (P30542 whole entry): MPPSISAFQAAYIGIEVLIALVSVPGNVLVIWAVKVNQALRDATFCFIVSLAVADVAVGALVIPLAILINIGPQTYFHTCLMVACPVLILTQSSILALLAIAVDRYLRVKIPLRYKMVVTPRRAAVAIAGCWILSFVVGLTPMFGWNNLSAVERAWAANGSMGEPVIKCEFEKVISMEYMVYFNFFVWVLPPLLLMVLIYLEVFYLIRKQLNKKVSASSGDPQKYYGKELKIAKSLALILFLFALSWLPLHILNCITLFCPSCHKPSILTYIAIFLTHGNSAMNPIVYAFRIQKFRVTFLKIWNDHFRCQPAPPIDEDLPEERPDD

[19] = target: Muscarinic acetylcholine receptor M3 (Homo sapiens) (UniProt P20309); assay: Inhibition of M3 receptor at 10 uM by radioligand displacement assay; method in brief: as §1
Chain of Muscarinic acetylcholine receptor M3 (Homo sapiens) (P20309 whole entry, looked up): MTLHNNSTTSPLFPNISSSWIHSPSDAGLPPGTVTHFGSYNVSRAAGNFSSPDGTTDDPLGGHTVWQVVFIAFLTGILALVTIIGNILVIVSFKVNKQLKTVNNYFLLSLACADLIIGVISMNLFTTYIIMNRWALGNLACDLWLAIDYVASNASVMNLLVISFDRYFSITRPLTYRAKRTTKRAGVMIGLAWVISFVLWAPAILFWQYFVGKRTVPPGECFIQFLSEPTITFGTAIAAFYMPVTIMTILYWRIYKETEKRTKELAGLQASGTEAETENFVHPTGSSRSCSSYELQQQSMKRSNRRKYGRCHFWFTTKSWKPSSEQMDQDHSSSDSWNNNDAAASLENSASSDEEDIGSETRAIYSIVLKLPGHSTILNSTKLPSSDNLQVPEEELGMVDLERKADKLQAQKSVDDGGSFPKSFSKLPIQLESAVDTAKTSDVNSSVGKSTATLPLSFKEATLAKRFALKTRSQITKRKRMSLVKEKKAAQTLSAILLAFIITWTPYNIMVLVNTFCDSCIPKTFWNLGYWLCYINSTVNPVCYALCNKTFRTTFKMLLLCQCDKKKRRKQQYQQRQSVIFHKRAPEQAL

[20] = target: 5-hydroxytryptamine receptor 5A (Homo sapiens) (UniProt P47898); assay: Inhibition of 5HT5A receptor at 10 uM by radioligand displacement assay; method in brief: as §1
[21] = target: Translocator protein (Homo sapiens) (UniProt P30536); assay: Inhibition of Benzodiazepine receptor at 10 uM by radioligand displacement assay; method in brief: as §1
[22] = target: Endothelin-1 receptor (Homo sapiens) (UniProt P25101); assay: Inhibition of Eta receptor at 10 uM by radioligand displacement assay; method in brief: as §1
Chain of Endothelin-1 receptor (Homo sapiens) (P25101 whole entry): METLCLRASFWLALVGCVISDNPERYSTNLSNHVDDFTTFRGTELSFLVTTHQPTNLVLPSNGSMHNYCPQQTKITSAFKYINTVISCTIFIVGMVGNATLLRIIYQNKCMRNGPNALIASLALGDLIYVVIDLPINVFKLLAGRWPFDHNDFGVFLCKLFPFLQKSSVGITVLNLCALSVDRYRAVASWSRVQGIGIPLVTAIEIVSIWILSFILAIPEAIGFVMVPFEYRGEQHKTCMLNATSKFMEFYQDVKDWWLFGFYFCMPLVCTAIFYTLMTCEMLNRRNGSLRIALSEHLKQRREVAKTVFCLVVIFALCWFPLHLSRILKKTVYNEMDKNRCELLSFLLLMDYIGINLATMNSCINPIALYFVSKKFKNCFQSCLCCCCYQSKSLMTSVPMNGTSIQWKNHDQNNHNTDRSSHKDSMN

[23] = target: Histamine H2 receptor (Homo sapiens) (UniProt P25021); assay: Inhibition of H2 receptor at 10 uM by radioligand displacement assay; method in brief: as §1
[24] = target: Beta-1 adrenergic receptor (Homo sapiens) (UniProt P08588); assay: Inhibition of Beta1 adrenergic receptor at 10 uM by radioligand displacement assay; method in brief: as §1
[25] = target: Vasoactive intestinal polypeptide receptor 1 (Homo sapiens) (UniProt P32241); assay: Inhibition of VPAC1 receptor at 10 uM by radioligand displacement assay; method in brief: as §1
[26] = target: Vasopressin V1a receptor (Homo sapiens) (UniProt P37288); assay: Inhibition of V1a receptor at 10 uM by radioligand displacement assay; method in brief: as §1
[27] = Inhibition of alpha1 adrenergic receptor at 10 uM by radioligand displacement assay; method in brief: as §2
[28] = target: Cholecystokinin receptor type A (Homo sapiens) (UniProt P32238); assay: Inhibition of CCK1 receptor at 10 uM by radioligand displacement assay; method in brief: as §1
[29] = target: Sodium-dependent noradrenaline transporter (Homo sapiens) (UniProt P23975); assay: Inhibition of norepinephrine […] at 10 uM by radioligand displacement assay; method in brief: as §2
Chain of Sodium-dependent noradrenaline transporter (Homo sapiens) (P23975 whole entry): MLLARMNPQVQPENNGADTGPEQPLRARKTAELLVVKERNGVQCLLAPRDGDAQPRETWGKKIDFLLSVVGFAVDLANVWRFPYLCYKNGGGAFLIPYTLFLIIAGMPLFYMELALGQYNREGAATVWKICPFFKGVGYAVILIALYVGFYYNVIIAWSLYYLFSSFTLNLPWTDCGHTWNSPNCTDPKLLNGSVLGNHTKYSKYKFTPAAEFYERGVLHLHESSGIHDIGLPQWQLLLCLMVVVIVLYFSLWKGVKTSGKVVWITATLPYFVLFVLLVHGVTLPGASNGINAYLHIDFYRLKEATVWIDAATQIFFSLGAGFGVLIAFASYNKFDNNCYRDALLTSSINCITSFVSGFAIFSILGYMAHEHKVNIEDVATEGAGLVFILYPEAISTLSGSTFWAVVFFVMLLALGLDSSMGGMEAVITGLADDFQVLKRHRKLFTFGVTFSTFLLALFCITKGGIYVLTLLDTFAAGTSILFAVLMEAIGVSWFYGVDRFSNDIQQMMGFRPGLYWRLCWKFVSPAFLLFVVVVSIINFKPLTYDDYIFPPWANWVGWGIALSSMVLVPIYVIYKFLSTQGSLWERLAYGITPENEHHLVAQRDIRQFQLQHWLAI

[30] = target: 5-hydroxytryptamine receptor 2A (Homo sapiens) (UniProt P28223); assay: Inhibition of 5HT2A receptor at 10 uM by radioligand displacement assay; method in brief: as §1
[31] = target: Muscarinic acetylcholine receptor M1 (Homo sapiens) (UniProt P11229); assay: Inhibition of M1 receptor at 10 uM by radioligand displacement assay; method in brief: as §1
[32] = target: Adenosine receptor A3 (Homo sapiens) (UniProt P0DMS8); assay: Inhibition of adenosine A3 receptor at 10 uM by radioligand displacement assay; method in brief: as §2
Chain of Adenosine receptor A3 (Homo sapiens) (P0DMS8 whole entry): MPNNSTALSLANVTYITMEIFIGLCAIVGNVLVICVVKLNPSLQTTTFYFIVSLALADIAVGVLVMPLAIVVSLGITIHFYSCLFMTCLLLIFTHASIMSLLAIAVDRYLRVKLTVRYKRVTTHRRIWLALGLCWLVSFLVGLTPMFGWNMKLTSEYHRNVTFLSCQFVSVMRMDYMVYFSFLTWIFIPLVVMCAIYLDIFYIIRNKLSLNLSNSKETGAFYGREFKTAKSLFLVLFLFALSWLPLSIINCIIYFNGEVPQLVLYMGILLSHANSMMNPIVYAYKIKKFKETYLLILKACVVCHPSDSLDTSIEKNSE

[33] = target: D(1A) dopamine receptor (Homo sapiens) (UniProt P21728); assay: Inhibition of dopamine D1 receptor at 10 uM by radioligand displacement assay; method in brief: as §2
Chain of D(1A) dopamine receptor (Homo sapiens) (P21728 whole entry): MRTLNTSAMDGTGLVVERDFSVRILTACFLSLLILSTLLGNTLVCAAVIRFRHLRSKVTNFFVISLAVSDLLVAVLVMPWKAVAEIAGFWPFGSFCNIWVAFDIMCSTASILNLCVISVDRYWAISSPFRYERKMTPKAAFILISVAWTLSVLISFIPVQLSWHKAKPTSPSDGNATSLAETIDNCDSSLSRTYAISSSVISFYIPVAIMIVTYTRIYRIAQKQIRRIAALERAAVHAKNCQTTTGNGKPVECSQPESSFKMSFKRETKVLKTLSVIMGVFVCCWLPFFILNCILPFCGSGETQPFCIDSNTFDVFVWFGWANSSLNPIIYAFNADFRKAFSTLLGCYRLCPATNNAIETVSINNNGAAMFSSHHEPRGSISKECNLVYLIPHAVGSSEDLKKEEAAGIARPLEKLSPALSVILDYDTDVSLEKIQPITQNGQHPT

[34] = Inhibition of Kv channel at 10 uM by radioligand displacement assay; method in brief: as §1
[35] = target: 5-hydroxytryptamine receptor 1A (Homo sapiens) (UniProt P08908); assay: Inhibition of 5HT1A receptor at 10 uM by radioligand displacement assay; method in brief: as §1
[36] = target: 5-hydroxytryptamine receptor 2B (Homo sapiens) (UniProt P41595); assay: Inhibition of 5HT2b receptor at 10 uM by radioligand displacement assay; method in brief: as §1
[37] = Inhibition of GABA receptor at 10 uM by radioligand displacement assay; method in brief: as §1
[38] = target: Neurotensin receptor type 1 (Homo sapiens) (UniProt P30989); assay: Inhibition of NTS1 receptor at 10 uM by radioligand displacement assay; method in brief: as §1
Chain of Neurotensin receptor type 1 (Homo sapiens) (P30989 whole entry): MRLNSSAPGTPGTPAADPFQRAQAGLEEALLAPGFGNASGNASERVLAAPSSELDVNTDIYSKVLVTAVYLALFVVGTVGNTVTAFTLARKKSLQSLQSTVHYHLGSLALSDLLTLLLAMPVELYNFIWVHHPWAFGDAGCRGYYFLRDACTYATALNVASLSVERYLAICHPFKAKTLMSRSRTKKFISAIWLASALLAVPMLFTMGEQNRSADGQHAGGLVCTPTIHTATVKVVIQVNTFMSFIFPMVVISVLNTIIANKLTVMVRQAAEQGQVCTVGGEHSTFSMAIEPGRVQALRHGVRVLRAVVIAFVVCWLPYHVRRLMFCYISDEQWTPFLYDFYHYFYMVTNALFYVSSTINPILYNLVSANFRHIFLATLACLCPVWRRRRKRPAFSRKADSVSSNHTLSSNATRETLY

[39] = target: Sodium-dependent dopamine transporter (Homo sapiens) (UniProt Q01959); assay: Inhibition of dopamine transporter at 10 uM by radioligand displacement assay; method in brief: as §2
[40] = Inhibition of Sodium channel at 10 uM by radioligand displacement assay; method in brief: as §1
[41] = Inhibition of L-type calcium channel at 10 uM by radioligand displacement assay; method in brief: as §1
A549 = assay: Cytotoxicity against human A549 cells after 48 hrs by MTS assay; assay type: cell-based; details: A549, 48 h
[42] = Inhibition of delta2 opioid receptor at 10 uM by radioligand displacement assay; method in brief: as §2

Cc1cc(NS(C)(=O)=O)ccc1-n1c(CCC(=O)O)ccc1-c1ccc(-n2ccnc2C)s1
inactive: inhibition [1] | inhibition [2] | inhibition [3] | inhibition [4] | inhibition [5] | inhibition [6] | inhibition [7] | inhibition [8] | inhibition [9] | inhibition [10] | inhibition [11] | inhibition [12] | inhibition [13] | inhibition [14] | inhibition [15] | inhibition [16] | inhibition [17] | inhibition [18] | inhibition [19] | inhibition [20] | inhibition [21] | inhibition [22] | inhibition [23] | inhibition [24] | inhibition [25] | inhibition [26] | inhibition [27] | inhibition [28] | inhibition [29] | inhibition [30] | inhibition [31] | inhibition [32] | inhibition [33] | inhibition [34] | inhibition [35] | inhibition [36] | inhibition [37] | inhibition [38] | inhibition [39] | inhibition [40] | inhibition [41] | inhibition [42]
> 150 µM: IC50 (A549)

Cc1cc(NS(C)(=O)=O)ccc1-n1c(CCC(=O)O)ccc1-c1ccc(-n2ccnc2)cc1
inactive: inhibition [1] | inhibition [2] | inhibition [3] | inhibition [4] | inhibition [5] | inhibition [6] | inhibition [7] | inhibition [8] | inhibition [9] | inhibition [10] | inhibition [11] | inhibition [12] | inhibition [13] | inhibition [14] | inhibition [15] | inhibition [16] | inhibition [17] | inhibition [18] | inhibition [19] | inhibition [20] | inhibition [21] | inhibition [22] | inhibition [23] | inhibition [24] | inhibition [25] | inhibition [26] | inhibition [27] | inhibition [28] | inhibition [29] | inhibition [30] | inhibition [31] | inhibition [32] | inhibition [33] | inhibition [34] | inhibition [35] | inhibition [36] | inhibition [37] | inhibition [38] | inhibition [39] | inhibition [40] | inhibition [41] | inhibition [42]
> 150 µM: IC50 (A549)

From ChEMBL document CHEMBL2010673, “Structure-activity relationship of pyrrole based S-nitrosoglutathione reductase inhibitors: carboxamide modification” (Bioorg Med Chem Lett, 2012)
